One series concerns the target Histone deacetylase 1 (Homo sapiens, UniProt Q13547). As to the kind of experiment: Inhibition of human recombinant HDAC1 using Fluor de Lys as substrate by fluorimetric assay. The method, boiled down: (§1)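 Purified recombinant HDAC1 or HDAC4 was incubated with acetylated-lysine Fluor de Lys substrate, with or without inhibitor. Developer was then added to give the fluorophore, and fluorescence was read. IC50 values are means of at least three experiments. SI is IC50(HDAC1)/IC50(HDAC4).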

The species entered for another series is Homo sapiens. The experiment in a line: Selectivity index, ratio of IC50 for human recombinant HDAC1 to IC50 for human recombinant HDAC4. The method, boiled down: as §1
In another series the test system is PC-3. As to the kind of experiment: Antiproliferative activity against human PC3 cells after 48 hrs by MTT assay. It is filed as functional, cell-based. The conditions noted are these: PC-3, 48 h. The method in brief: (§2)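 Cells seeded at 4000/well; compounds (10 mg/mL DMSO stock, diluted in medium) added 24 h after seeding, in duplicate. Incubation 48 h at 37 °C, 5% CO2. MTT (20 µL of 5 mg/mL in PBS) then added for 4 h at 37 °C, and the signal read at 570 nm.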
(Formazan colour is commonly taken as a measure of viable cells.)

Another series has as its target Histone deacetylase 4 (Homo sapiens, UniProt P56524). As to the kind of experiment: Inhibition of human recombinant HDAC4 using Fluor de Lys as substrate by fluorimetric assay. The method, boiled down: as §1
Another series deals with HepG2. The experiment in a line: Antiproliferative activity against human HepG2 cells after 48 hrs by MTT assay. It is filed as functional, cell-based. Conditions: HepG2, 48 h. The method in brief:
as §2

For another series, the system named is HCT-116. The experiment in a line: Antiproliferative activity against human HCT116 cells after 48 hrs by MTT assay. The format is functional, cell-based. Conditions: HCT-116, 48 h. The method in brief: as §2
For another series, the target named is Histone deacetylase. As to the kind of experiment: Inhibition of human recombinant HDAC by fluorimetric assay. It is filed as protein assay.
Series [1] concerns U-937. The experiment in a line: Induction of p21waf1/CIP1 expression in human U937 cells after 24 hrs by Western blot analysis. The format is functional, cell-based. The method in brief:
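U937 cells were treated for 24 h. Total protein extracts (50 µg) were run on a 15% polyacrylamide gel and blotted for p21 (1:500), with tubulin as the loading control.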
A general note: A western blot detects proteins with antibodies after separation by electrophoresis.

The subject of series [2] is U-937. As to the kind of experiment: Cell cycle arrest in human U937 cells assessed as accumulation at G1 phase at 5 uM after 24 hrs by flow cytometry. It is filed as functional, cell-based. The method in brief:
(§3)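 U937 cells were grown in RPMI with 10% FCS, penicillin/streptomycin, amphotericin-B, 10 mM Hepes and 2 mM glutamine, and held at 200,000 cells/mL. Cells were treated 24 h with compounds in DMSO. 2.5×10^5 cells were resuspended in hypotonic buffer (0.1% Triton X-100, 0.1% sodium citrate, 50 µg/mL PI, RNase A) for 30 min in the dark, then analysed by flow cytometry. Values are means of independent duplicates.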
On the technique in general: A flow cytometer gives signals particle by particle.

For a further series, the system named is A549. The experiment in a line: Antiproliferative activity against human A549 cells after 48 hrs by MTT assay. The format is functional, cell-based. Conditions: A549, 48 h. The method in brief: as §2
For series [3], the target named is T1, Protein deacetylase HDAC6 (Homo sapiens) (UniProt Q9UBN7).
T1 sequence (whole entry): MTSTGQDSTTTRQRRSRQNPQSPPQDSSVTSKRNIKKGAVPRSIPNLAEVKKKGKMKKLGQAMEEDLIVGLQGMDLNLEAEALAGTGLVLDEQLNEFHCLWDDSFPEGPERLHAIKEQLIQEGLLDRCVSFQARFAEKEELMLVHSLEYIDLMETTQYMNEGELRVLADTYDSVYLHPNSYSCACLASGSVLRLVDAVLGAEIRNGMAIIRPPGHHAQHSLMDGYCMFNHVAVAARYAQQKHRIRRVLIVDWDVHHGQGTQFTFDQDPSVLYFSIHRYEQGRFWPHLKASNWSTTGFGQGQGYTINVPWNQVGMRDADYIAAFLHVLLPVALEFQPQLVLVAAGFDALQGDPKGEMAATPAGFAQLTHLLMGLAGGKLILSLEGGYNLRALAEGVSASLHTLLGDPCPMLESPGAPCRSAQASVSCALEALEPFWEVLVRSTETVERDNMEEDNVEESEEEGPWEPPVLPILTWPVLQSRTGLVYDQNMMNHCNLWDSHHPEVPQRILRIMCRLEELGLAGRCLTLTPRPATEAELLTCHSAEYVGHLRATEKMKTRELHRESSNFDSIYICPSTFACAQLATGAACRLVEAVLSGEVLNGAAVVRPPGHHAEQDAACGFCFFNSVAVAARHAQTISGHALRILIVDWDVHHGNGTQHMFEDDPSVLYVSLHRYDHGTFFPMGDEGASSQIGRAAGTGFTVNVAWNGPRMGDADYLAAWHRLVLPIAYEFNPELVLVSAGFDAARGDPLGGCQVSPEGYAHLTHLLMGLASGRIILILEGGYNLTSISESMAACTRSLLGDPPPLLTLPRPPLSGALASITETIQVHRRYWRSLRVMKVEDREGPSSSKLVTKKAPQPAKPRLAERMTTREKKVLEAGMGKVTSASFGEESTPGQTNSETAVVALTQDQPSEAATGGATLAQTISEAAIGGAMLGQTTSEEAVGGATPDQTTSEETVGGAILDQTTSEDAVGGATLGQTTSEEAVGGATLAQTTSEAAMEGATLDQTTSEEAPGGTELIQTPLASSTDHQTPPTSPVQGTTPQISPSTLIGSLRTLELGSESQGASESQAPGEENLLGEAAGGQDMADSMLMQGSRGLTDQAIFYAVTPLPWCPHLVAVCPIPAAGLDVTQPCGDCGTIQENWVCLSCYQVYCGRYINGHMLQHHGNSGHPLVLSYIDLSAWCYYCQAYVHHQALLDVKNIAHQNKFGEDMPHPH
As to the kind of experiment: Inhibition of HDAC6 in human U937 cells assessed as induction of alpha-tubulin acetylation after 24 hrs by Western blot analysis. The format is cell-based. Conditions: U-937. The method in brief:
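U937 cells were treated for 24 h. Total protein extract (50 µg) was run on a 10% polyacrylamide gel and blotted for acetylated α-tubulin (1:500), with total ERK as the loading control.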

Series [4] relates to U-937. The experiment in a line: Induction of apoptosis in human U937 cells assessed as caspase 3 activation at 5 uM after 24 hrs by FACS analysis. It is filed as functional, cell-based. The method in brief: (§4)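 U937 cells were grown in supplemented RPMI at 200,000 cells/mL. Compounds in DMSO were given at 5 µM for 24 h or 30 h, or at 0.5 µM for 28 h. Apoptosis was analysed by FACS. Values are means of independent duplicates.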

Series [5] has as its system U-937. The experiment in a line: Induction of apoptosis in human U937 cells assessed as caspase 3 activation at 0.5 uM after 28 hrs by FACS analysis. It is filed as functional, cell-based. The method in brief:
as §4

The test system of series [6] is U-937. The experiment in a line: Increase in granulocytic differentiation in human U937 cells assessed as CD11c expression at 0.5 uM after 28 hrs by FACS analysis. The format is functional, cell-based. The method, boiled down:
(§5)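 U937 cells were grown in RPMI with 10% FCS, 10 mM Hepes and 2 mM glutamine at 200,000 cells/mL. Compounds in DMSO were given for 30 h (5 µM) or 28 h (0.5 µM). Cells were stained for surface antigen for 30 min at 4 °C in the dark, washed, and resuspended in PBS with propidium iodide. PI-positive cells were excluded from the FACS analysis. Values are means of independent quadruplicates.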

Series [7] deals with U-937. As to the kind of experiment: Increase in granulocytic differentiation in human U937 cells assessed as CD11c expression at 5 uM after 30 hrs by FACS analysis. It is filed as functional, cell-based. The method in brief:
as §5

Series [8] relates to U-937. The experiment in a line: Induction of monocytic differentiation in human U937 cells assessed as CD14 expression at 5 uM after 30 hrs by FACS analysis. The format is functional, cell-based. The method in brief: as §5
The subject of series [9] is Plasma. The experiment in a line: Stability in rat plasma at 25 ug/ml. It is filed as ADME, cell-free. The method in brief:
(§6)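 Compounds were dissolved in blank rat plasma (1 mg/mL stock) and serially diluted with plasma. Samples were incubated at 37 °C and sampled at several times. Proteins were precipitated with two volumes of acetonitrile and spun at 16,000 rpm for 5 min, and the supernatant was analysed by HPLC.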

The test system of series [10] is U-937. As to the kind of experiment: Induction of apoptosis in human U937 cells assessed as caspase 3 activation at 5 uM after 30 hrs by FACS analysis. The format is functional, cell-based. The method, boiled down: as §4
Series [11] has as its system Plasma. As to the kind of experiment: Stability in rat plasma at 100 ug/ml. The format is ADME, cell-free. The method in brief: as §6
Series [12] can be described thus: Inhibition of HDAC.
A further series relates to Zea mays. The experiment in a line: Selectivity for maize histone deacetylase 1A over maize histone deacetylase 1B.
The test system of series [13] is U-937. As to the kind of experiment: Cell cycle arrest in human U937 cells assessed as accumulation at S phase at 5 uM after 24 hrs by flow cytometry. The format is functional, cell-based. The method in brief:
as §3

SMILES strings stand for the structures. The source made the active and inactive calls. The calls are words filed in the database; no cut-off is given here.

Sequence of Histone deacetylase 4 (P56524 whole entry): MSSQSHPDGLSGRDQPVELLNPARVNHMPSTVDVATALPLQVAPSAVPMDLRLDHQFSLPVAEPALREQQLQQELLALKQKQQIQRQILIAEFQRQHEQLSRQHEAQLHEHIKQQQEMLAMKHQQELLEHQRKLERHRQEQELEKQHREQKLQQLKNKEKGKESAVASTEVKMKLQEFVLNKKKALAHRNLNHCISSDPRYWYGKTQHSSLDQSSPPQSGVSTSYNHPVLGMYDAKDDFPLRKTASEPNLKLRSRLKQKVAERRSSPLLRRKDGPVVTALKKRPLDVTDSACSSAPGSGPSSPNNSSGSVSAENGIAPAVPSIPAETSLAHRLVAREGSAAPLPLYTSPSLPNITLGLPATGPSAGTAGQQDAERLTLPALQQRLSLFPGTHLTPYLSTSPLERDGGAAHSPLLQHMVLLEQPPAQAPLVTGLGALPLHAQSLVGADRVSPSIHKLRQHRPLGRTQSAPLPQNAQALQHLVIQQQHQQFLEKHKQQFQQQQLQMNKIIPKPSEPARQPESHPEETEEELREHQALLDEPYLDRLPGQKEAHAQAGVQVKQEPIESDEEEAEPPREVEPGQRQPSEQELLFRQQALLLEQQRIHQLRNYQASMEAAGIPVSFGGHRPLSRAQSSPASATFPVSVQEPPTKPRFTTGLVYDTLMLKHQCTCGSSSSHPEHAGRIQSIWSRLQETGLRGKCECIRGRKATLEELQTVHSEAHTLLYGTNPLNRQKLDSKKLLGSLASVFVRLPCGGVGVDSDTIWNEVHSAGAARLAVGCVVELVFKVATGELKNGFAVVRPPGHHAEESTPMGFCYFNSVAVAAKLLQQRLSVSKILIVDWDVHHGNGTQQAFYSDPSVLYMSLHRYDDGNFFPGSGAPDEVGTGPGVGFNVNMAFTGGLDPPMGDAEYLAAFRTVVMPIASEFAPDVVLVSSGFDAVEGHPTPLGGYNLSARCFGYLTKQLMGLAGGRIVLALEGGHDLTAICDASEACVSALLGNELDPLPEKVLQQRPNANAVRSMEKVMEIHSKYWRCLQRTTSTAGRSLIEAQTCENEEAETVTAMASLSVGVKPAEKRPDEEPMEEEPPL
Sequence of Histone deacetylase 1 (Q13547 whole entry): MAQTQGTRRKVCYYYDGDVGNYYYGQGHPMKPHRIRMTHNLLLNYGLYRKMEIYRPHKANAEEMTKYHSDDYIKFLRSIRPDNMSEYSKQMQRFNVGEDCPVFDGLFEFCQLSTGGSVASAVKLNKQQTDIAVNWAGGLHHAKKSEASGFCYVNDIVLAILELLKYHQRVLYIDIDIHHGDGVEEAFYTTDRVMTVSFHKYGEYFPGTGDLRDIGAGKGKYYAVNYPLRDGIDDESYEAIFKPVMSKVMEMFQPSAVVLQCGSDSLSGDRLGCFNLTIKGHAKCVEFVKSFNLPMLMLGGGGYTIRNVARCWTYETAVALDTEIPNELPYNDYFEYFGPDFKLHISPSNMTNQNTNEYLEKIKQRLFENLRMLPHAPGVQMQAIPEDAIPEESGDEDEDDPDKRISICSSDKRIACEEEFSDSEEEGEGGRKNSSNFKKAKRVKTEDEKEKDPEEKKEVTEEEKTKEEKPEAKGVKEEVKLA

What is called IC50 is the concentration that gives 50% inhibition. `O=C(CCCCCCC(=O)Nc1ccccc1C(=O)NO)Nc1ccccc1`: the IC50 amounted to 0.59 µM on Histone deacetylase 1; 8.17 µM with PC-3; 0.55 µM on Histone deacetylase 4; 63.5 µM with HepG2; 2.69 µM with HCT-116; 0.042 µM at Histone deacetylase. The Ratio IC50 in the series listed under Homo sapiens amounted to 1.01.

Consider `O=C(/C=C/c1ccc(/C=C/C(=O)c2ccc3ccccc3c2)o1)NO`, for which the IC50 at Histone deacetylase 1 came to 3.77 µM; with PC-3, 15.1 µM; on Histone deacetylase 4, 4.38 µM; in the series on HepG2, 9.93 µM; with HCT-116, 2.22 µM; with A549, 29.4 µM. The IC50 on Histone deacetylase stood at 0.63 µM. Also, the Ratio IC50 in the series listed under Homo sapiens is 0.9. The outcome (in the series with U-937 [1]; in the series on U-937 [2]; in series [3]; in the series with U-937 [4]) was Active.

Consider `COc1cc(/C=C/c2ccc(C(=O)NO)o2)ccc1OCc1ccccc1`, for which the IC50 worked out at 13.4 µM on Histone deacetylase 1; 1.2 µM in the series on PC-3; 10.2 µM at Histone deacetylase 4; 30.9 µM in the series with HepG2; 50.3 µM in the series on A549; 1.89 µM at Histone deacetylase. Also, the outcome with U-937 [5] and in the series on U-937 [6] was Active. Further, the Ratio IC50 in the series filed under Homo sapiens is 1.3.

Take `CN(C)c1ccc(/C=C/c2ccc(C(=O)NO)o2)cc1`: the IC50 came out at 49.1 µM at Histone deacetylase 1; 3.2 µM with PC-3; 50.6 µM at Histone deacetylase 4; 31.7 µM with HepG2; 46.3 µM in the series with A549. Also, the Ratio IC50 in the series listed under Homo sapiens worked out at 0.97. In addition, the result in the series with U-937 [1] and in the series with U-937 [6] was Active.

With `O=C(NO)c1ccc(/C=C/c2ccccc2)o1`, the IC50 at Histone deacetylase 1 worked out at 49.1 µM; with PC-3, 40.4 µM; on Histone deacetylase 4 it was 47.2 µM; with HepG2, 12.8 µM; in the series on HCT-116, 2.49 µM; with A549, 32.5 µM. In addition, the Ratio IC50 in the series filed under Homo sapiens amounted to 1.04. Besides, the result in the series on U-937 [7] and with U-937 [10] was Active. Also, the result with U-937 [8] was inactive. For the same compound, the Stability entry in the series with Plasma [9] and in the series on Plasma [11] was “Stable” each time.

In series [12], `O=C(/C=C/C=C/C=C/c1ccccc1)NO` had an IC50 of 1.8 µM.

Take `Cn1cc(/C=C/C(=O)c2cccc(F)c2)cc1/C=C/C(=O)NO`: the Selectivity ratio with Zea mays is 176.

For `O=C(/C=C/c1ccc(/C=C/C(=O)c2ccccc2)o1)NO`, the IC50 at Histone deacetylase 1 was 11.5 µM; with PC-3, 13.3 µM; on Histone deacetylase 4, 22.8 µM; in the series with HepG2, 12.1 µM; in the series with HCT-116, 2.89 µM; with A549, 20.2 µM. For the same compound, the Ratio IC50 in the series listed under Homo sapiens stood at 0.5. In addition, the result (in the series on U-937 [13]; in the series with U-937 [1]; in [3]) was Active. Also, the Stability result with Plasma [9] and in the series on Plasma [11] was “Stable” in each case.

Consider `O=C(NO)c1ccc(/C=C/c2ccccc2O)o1`, for which the 50% inhibitory concentration (IC50) at Histone deacetylase 1 amounted to 47.1 µM; with PC-3, 91.3 µM; at Histone deacetylase 4, 74.2 µM; in the series with HepG2, 54 µM; in the series with HCT-116, 5.1 µM; in the series on A549, 79.2 µM. For the same compound, the Ratio IC50 in the series listed under Homo sapiens worked out at 0.63. Besides, the outcome in the series with U-937 [7] and in the series on U-937 [10] was Active. Further, in the series with U-937 [8], the result was inactive.

The values above are taken from ChEMBL document CHEMBL1139422, “Design, synthesis and biological evaluation of novel compounds with conjugated structure as anti-tumor agents” (Bioorg Med Chem, 2008).
